Published values gathered from unrelated publications.
Each line is one published result; the experiments were not run side by side.
JAK1 JH2: Tyrosine-protein kinase JAK1, JH2 (JAK1, Homo sapiens, UniProt P23458)
JAK1 JH1: Tyrosine-protein kinase JAK1, JH1 (JAK1, Homo sapiens, UniProt P23458)
JAK1: Tyrosine-protein kinase JAK1 (JAK1, Homo sapiens, UniProt P23458)

| Compound | target | test | setting | quantity | result |
| --- | --- | --- | --- | --- | --- |
| Cn1cncc1[C@](O)(COc1ccc(C#N)cc1-c1ccc(OC(F)(F)F)cc1)c1ccc(C#N)cc1 | JAK1 JH2 | cell-free assay, competition with immobilised ligand | 1 µM | remaining binding | 70% |
| Cc1nn(C)cc1-c1nc2c(N3CCN(Cc4ccc(Cl)cc4)CC3)c(Cl)cnc2[nH]1 | JAK1 JH1 | binding, competition with immobilised ligand | 1 µM | remaining binding | 46% |
| Nc1ncc(-c2nc(N3CCOCC3)nc(N3CCOCC3)n2)c(C(F)F)n1 | JAK1 JH1 | binding, competition with immobilised ligand | 10 µM | remaining binding | 90% |
| Cn1cc(-c2cc(F)cc(N3CCn4c(cc5c4CCCC5)C3=O)c2CO)cc(Nc2ccc(N3CCN(C4COC4)CC3)cn2)c1=O | JAK1 | enzyme activity, inhibitor | 0.1 µM | inhibition | 6% |
| O=c1[nH]c2ccccc2n1C1CCN(Cc2ccc(-c3[nH]c4cc5ncnc5cc4nc3-c3ccccc3)cc2)CC1 | JAK1 | cell-free assay | 0.5 µM | remaining signal | 94.6% |
| N#CC1(c2ccccn2)CCN(Cc2cc(C(=O)O)c(=O)n3ccccc23)CC1 | JAK1 JH2 | cell-free assay, competition with immobilised ligand | 1 µM | remaining binding | 84% |
| C#Cc1n[nH]c2c(-c3cn(C(C)c4ccccn4)c(=O)[nH]c3=O)cc(F)cc12 (centres unmarked) | JAK1 | enzyme activity, inhibitor | 1 µM | inhibition | -2.3% |
| COc1cc(Nc2ncc(F)c(Nc3ccc4c(n3)NC(=O)C(C)(C)O4)n2)cc(OC)c1OC | JAK1 JH1 | binding, competition with immobilised ligand | 10 µM | inhibition | 100% |
| Cn1cc(-c2cccc(N3CCc4c(sc5c4CC(C)(C)C5)C3=O)c2CO)cc(Nc2ccncn2)c1=O | JAK1 | enzyme activity, inhibitor | 1 µM | inhibition | -2% |
| CC(C)(C)c1cc(C=C(C#N)C#N)cc(Br)c1O | JAK1 | enzyme activity, inhibitor | 0.5 µM | remaining activity | 107% |
| COc1ncccc1-c1cnn2ccc(N3CCN(C(=O)OC(C)C)CC3)nc12 | JAK1 | binding, competition with immobilised ligand | 1 µM | remaining binding | 100% |
